The values below come from ChEMBL document CHEMBL2086326, “Biological activity evaluation and structure-activity relationships analysis of ferulic acid and caffeic acid derivatives for anticancer” (Bioorg Med Chem Lett, 2012).

Common to all, as to assay type: functional, cell-based
For one assay, the system named is LOX IMVI. Description: Cytotoxicity against human LOXIMVI cells after 72 hrs by alamar blue assay. In a few lines: (§1)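 Cells seeded at 800–1000 per well (20–25 cells/µL) and left overnight to attach. Compounds were diluted serially from 10 mM DMSO stocks and tested at 8 final concentrations, 50 to 0.39 µM, in triplicate for 72 h. Vehicle control was 0.5% DMSO. Alamar blue was added to 10% final and fluorescence read after 4 h (ex 530, em 560 nm). Viability was expressed as percent of vehicle, and IC50 taken as 50% kill versus control.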

The test system of another assay is Calu-1. In words: Cytotoxicity against human Calu1 cells after 72 hrs by alamar blue assay. The conditions noted are these: Calu-1, 72 h. In a few lines:
as §1

The next assay has as its system NCI-H1792. Description: Cytotoxicity against human NCI-H1792 cells after 72 hrs by alamar blue assay. The conditions noted are these: NCI-H1792, 72 h. In a few lines: as §1
The next assay relates to NCI-H1299. Description: Cytotoxicity against human NCI-H1299 cells after 72 hrs by alamar blue assay. To be noted: NCI-H1299, 72 h. In a few lines: as §1
Background: Resazurin is reduced to fluorescent resorufin, in cell work by metabolically active cells.

The subject of the next assay is NCI-H157. In words: Cytotoxicity against human NCI-H157 cells after 72 hrs by alamar blue assay. The conditions noted are these: NCI-H157, 72 h. A digest of the protocol: as §1
The nature of assay [1]: Cytotoxicity against human H266 cells after 72 hrs by alamar blue assay. To be noted: H266, 72 h. In a few lines:
as §1

The next assay concerns NCI-H460. Description: Cytotoxicity against human H460 cells after 72 hrs by alamar blue assay. The conditions noted are these: NCI-H460, 72 h. In a few lines:
as §1

Assay [2] in a line: Cytotoxicity against human SKBR cells after 72 hrs by alamar blue assay. In a few lines: as §1
Another assay has as its system HOP-62. In words: Cytotoxicity against human HOP62 cells after 72 hrs by alamar blue assay. The conditions noted are these: HOP-62, 72 h. A digest of the protocol:
as §1

Assay [3] is described as follows: Cytotoxicity against human 292G cells after 72 hrs by alamar blue assay. In a few lines:
as §1

For the next assay, the system named is M14. Description: Cytotoxicity against human M14 cells after 72 hrs by alamar blue assay. The conditions noted are these: M14, 72 h. In a few lines:
as §1

A short description of assay [4]: Cytotoxicity against human M4E cells after 72 hrs by alamar blue assay. A digest of the protocol: as §1
The next assay relates to A549. In words: Cytotoxicity against human A549 cells after 72 hrs by alamar blue assay. To be noted: A549, 72 h. In a few lines:
as §1

A further assay deals with HeLa. In words: Cytotoxicity against human HeLa cells after 72 hrs by alamar blue assay. A digest of the protocol:
as §1

Each structure is given as a SMILES string. Where only a bound is given, the exact number is not on record here.

The IC50 is the point on the concentration scale where inhibition reaches its midpoint.

Turning to `COc1cc(/C=C/C(=O)OC(C)CCOc2no[n+]([O-])c2S(=O)(=O)c2ccccc2)ccc1O` (centres undefined), the IC50 in the assay with LOX IMVI was determined as 0.41 µM; with Calu-1, 0.45 µM; with NCI-H1792 it was 0.4 µM; in the assay with NCI-H1299, 0.41 µM; with NCI-H157, 0.41 µM; in assay [1], 0.43 µM. Further, the IC50 is 0.42 µM in the assay with NCI-H460; 0.4 µM in [2]; 0.42 µM in the assay on HOP-62; 1.77 µM in assay [3]; 0.41 µM with M14; 1.18 µM in [4]. Further, the 50% inhibitory concentration (IC50) in the assay on A549 is 0.42 µM; in the assay with HeLa, 0.4 µM.
In the case of `COC(=O)/C=C/c1ccc(O)c(OC)c1`, the IC50 (with LOX IMVI; with Calu-1; in the assay on NCI-H1792; in the assay with NCI-H1299; in the assay with NCI-H157; in [1]) was more than 50 µM throughout. Also, the IC50 (in the assay on NCI-H460; in assay [2]; with HOP-62; in assay [3]; in the assay on M14; in assay [4]) was more than 50 µM throughout. Besides, the IC50 in the assay on A549 is more than 50 µM; in the assay with HeLa it was 5.55 µM.
In the case of `CCCCCOC(=O)/C=C/c1ccc(O)c(O)c1`, the IC50 was determined as 3.38 µM in the assay on LOX IMVI; 8.57 µM in the assay on Calu-1; 6.35 µM in the assay with NCI-H1792; 4.69 µM in the assay with NCI-H1299; 2.28 µM in the assay with NCI-H157; 7.24 µM in assay [1]. The IC50 worked out at 1.91 µM in the assay on NCI-H460; 2.96 µM in assay [2]; 5.11 µM in the assay with HOP-62; 7.73 µM in assay [3]; 7.48 µM with M14; 6.8 µM in assay [4]. Besides, the IC50 in the assay on A549 stood at 5.75 µM; in the assay with HeLa, 2.02 µM.
For the compound `COc1cc(/C=C/C(=O)OCCCCCO[N+](=O)[O-])ccc1O`, the IC50 with LOX IMVI is more than 50 µM; in the assay with Calu-1, 26.3 µM; in the assay on NCI-H1792, 13 µM; in the assay on NCI-H1299, 20.8 µM; in the assay on NCI-H157 it was 13.4 µM; in assay [1], 21.2 µM. Also, the IC50 in the assay on NCI-H460 is 12.3 µM; in assay [2], 8.06 µM; in the assay on HOP-62, 12.5 µM; in [3], 24.9 µM; in the assay on M14 it was 24.5 µM; in assay [4], 21.8 µM. Besides, the figures for the IC50 with A549 and in the assay with HeLa were 6.39 µM and 13.4 µM, respectively.
Regarding `COc1cc(/C=C/C(=O)OC/C=C/CO[N+](=O)[O-])ccc1O`, the IC50 in the assay with LOX IMVI is 2.36 µM; with Calu-1, 2.48 µM; in the assay with NCI-H1792, 4.86 µM; in the assay with NCI-H1299, 2.34 µM; in the assay with NCI-H157, 4.29 µM; in [1], 9.79 µM. The IC50 with NCI-H460 was found to be 4.98 µM; in assay [2], 6.53 µM; with HOP-62 it was 5.13 µM; in assay [3] it was 21.9 µM; in the assay on M14 it was 3.89 µM; in assay [4], 9.38 µM. In addition, the results for the IC50 in the assay on A549 and in the assay on HeLa were 5.95 µM and 1 µM, respectively.
On to `O=C(/C=C/c1ccc(O)c(O)c1)OCCCCO[N+](=O)[O-]`, for which the IC50 with LOX IMVI is more than 50 µM; in the assay with Calu-1, 21.7 µM; in the assay on NCI-H1792 it was 15.4 µM; in the assay on NCI-H1299 it was 3.14 µM; in the assay with NCI-H157 it was 5.19 µM; in assay [1], 23.3 µM. Moreover, the IC50 in the assay with NCI-H460 is 3.52 µM; in assay [2] it was 4.55 µM; with HOP-62, 10 µM; in assay [3] it was 16.7 µM; with M14, 19.9 µM; in [4], 17.5 µM. Further, the IC50 in the assay on A549 was determined as 22.6 µM; with HeLa, 2.25 µM.
